According to ChEMBL document CHEMBL5715947 (Blood Cancer J, 2011):
The source made the active and inactive calls. No cut-off for these calls is given here.

Tests used:
[1] = Antiproliferative activity against human derived M4 Fab type Acute myeloid leukemic cells assessed as reduction in cell viability incubated for 48 hr by CellTiter-Glo assay; format: functional, cell-based; details: Leukemia cell
Method in brief: (§1)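 Primary AML peripheral blood or bone marrow mononuclear cells thawed and expanded ex vivo; blasts counted between day 10 and 13, characterised by CD123 FACS and FLT3 genotyping. Blasts treated 48 h; proliferation IC50 read by CellTiter-Glo.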

MV4-11 [2] = assay: Induction of apoptosis in human MV4-11 cells harboring FLT3-ITD mutant assessed as increase in early apoptotic cells after 72 hrs by AnnexinV-FITC/Propidium iodide staining based flow cytometric analysis; format: functional, cell-based; details: dose 0.03-0.15 µM
[3] = Antiproliferative activity against relapsed human derived M5b Fab type Acute myeloid leukemic cells assessed as reduction in cell viability incubated for 48 hr by CellTiter-Glo assay; format: functional, cell-based; details: Leukemia cell; method in brief: as §1
MOLM-13 [4] = assay: Induction of cell cycle arrest in human MOLM-13 cells harboring FLT3-ITD mutant assessed increase in cell accumulation at G1 phase after 24 hrs by Propidium iodide staining based flow cytometric analysis; format: functional
Method in brief: (§2)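 Cells then fixed in ice-cold 70% ethanol, stained with 20 ng/ml propidium iodide, and cell-cycle phases measured by flow cytometry.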

[5] = Antiproliferative activity against relapsed human derived M3 Fab type Acute myeloid leukemic cells assessed as reduction in cell viability incubated for 48 hr by CellTiter-Glo assay; format: functional, cell-based; details: Leukemia cell; method in brief: as §1
MOLM-13 [6] = assay: Antitumor activity against human MOLM-13 cells harboring FLT-3 ITD mutant xenografted in BALB/c nude mouse assessed as tumor growth inhibition at 150 mg/kg, […] relative to control; format: functional; details: MOLM-13, 168 h, route po, read-out: TGI
MV4-11 [7] = assay: Induction of apoptosis in human MV4-11 cells harboring FLT3-ITD mutant assessed viable cells at 0.03 uM after 72 hrs by AnnexinV-FITC/Propidium iodide staining based flow cytometric analysis (reference value: 90.5 %); format: functional
MV4-11 [8] = assay: Induction of apoptosis in human MV4-11 cells harboring FLT3-ITD mutant assessed late apoptotic cells at […] after 72 hrs by AnnexinV-FITC/Propidium iodide staining based flow cytometric analysis (reference value: 1.48 %); format: functional; details: dose 0.15 µM
MV4-11 [9] = assay: Induction of cell cycle arrest in human MV4-11 cells harboring FLT3-ITD mutant assessed decrease in cell accumulation at S phase after 24 hrs by Propidium iodide staining based flow cytometric analysis; format: functional; method in brief: as §2
[10] = Antiproliferative activity against relapsed human derived M2 Fab type Acute myeloid leukemic cells harboring FLT3-ITD mutant assessed as reduction in cell viability incubated for 48 hr by CellTiter-Glo assay; format: functional, cell-based; details: Leukemia cell; method in brief: as §1
RS4-11 = assay: Induction of cell cycle arrest in human RS4-11 cells assessed decrease in cell accumulation at S phase after 24 hrs by Propidium iodide staining based flow cytometric analysis; format: functional; method in brief: as §2
MV4-11 [11] = assay: Induction of apoptosis in human MV4-11 cells harboring FLT3-ITD mutant assessed necrotic cells at […] after 72 hrs by AnnexinV-FITC/Propidium iodide staining based flow cytometric analysis (reference value: 0.53 %); format: functional; details: dose 0.15 µM
MV4-11 [12] = assay: Induction of apoptosis in human MV4-11 cells harboring FLT3-ITD mutant assessed early apoptotic cells at 0.03 uM after 48 hrs by AnnexinV-FITC/Propidium iodide staining based flow cytometric analysis (reference value: 11.84 %); format: functional
MOLM-13 [13] = assay: Antitumor activity against human MOLM-13 cells harboring FLT-3 ITD mutant xenografted in BALB/c nude mouse assessed as decrease in phosphorylated STAT5 at Y694 residue at 150 mg/kg, po measured after 3 hrs by Western blot analysis; format: functional, organism-based
Method in brief: (§3)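 Mice bearing s.c. MOLM-13 xenografts given a single oral dose of 150 mg/kg. Tumours harvested at 3 h; lysates immunoblotted for phospho-FLT3, -STAT3, -STAT5, -Akt and total actin.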

MV4-11 [14] = assay: Induction of apoptosis in human MV4-11 cells harboring FLT3-ITD mutant assessed necrotic cells at 0.03 uM after 72 hrs by AnnexinV-FITC/Propidium iodide staining based flow cytometric analysis (reference value: 0.53 %); format: functional
MV4-11 [15] = assay: Induction of apoptosis in human MV4-11 cells harboring FLT3-ITD mutant assessed necrotic cells at […] after 48 hrs by AnnexinV-FITC/Propidium iodide staining based flow cytometric analysis (reference value: 0.45 %); format: functional; details: dose 0.15 µM
MOLM-13 [16] = assay: Antitumor activity against human MOLM-13 cells harboring FLT-3 ITD mutant xenografted in BALB/c nude mouse assessed as decrease in phosphorylated […] residue at 150 mg/kg, po measured after 3 hrs by Western blot analysis; format: functional, organism-based; method in brief: as §3
MOLM-13 [17] = assay: Antitumor activity against human MOLM-13 cells harboring FLT-3 ITD mutant xenografted in BALB/c nude mouse assessed as decrease in phosphorylated STAT3 at Y704 residue at 150 mg/kg, po measured after 3 hrs by Western blot analysis; format: functional, organism-based; method in brief: as §3
[18] = Antiproliferative activity against human derived M5b Fab type Acute myeloid leukemic cells assessed as reduction in cell viability incubated for 48 hr by CellTiter-Glo assay; format: functional, cell-based; details: Leukemia cell; method in brief: as §1
MV4-11 [19] = assay: Antitumor activity against human MV4-11 cells harboring FLT-3 ITD mutant xenografted in BALB/c nude mouse assessed as tumor growth inhibition at 25 mg/kg, po administered daily for 21 days relative to control; format: functional; details: MV4-11, 504 h, time 21 day, read-out: TGI
Method in brief: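 Female BALB/c nude mice implanted s.c. in right flank with 1 × 10^7 MV4-11 cells in serum-free medium mixed 1:1 with Matrigel. Randomised on day 11 at mean 146–150 mm3 (n=10/group); oral hydrochloride salt once daily for 21 days in 0.5% methylcellulose/0.1% Tween-80. Doses are free-base equivalents; caliper twice weekly; ANOVA with Dunnett's test.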

MOLM-13 [20] = assay: Antitumor activity against human MOLM-13 cells harboring FLT-3 ITD mutant xenografted in BALB/c nude mouse assessed as decrease in phosphorylated FLT3 at Y591 residue at 150 mg/kg, po measured after 3 hrs by Western blot analysis; format: functional, organism-based; method in brief: as §3
MV4-11 [21] = assay: Induction of apoptosis in human MV4-11 cells harboring FLT3-ITD mutant assessed late apoptotic cells at 0.03 uM after 72 hrs by AnnexinV-FITC/Propidium iodide staining based flow cytometric analysis (reference value: 1.48 %); format: functional

## C1=N/C2=N/c3ccc(OCCN4CCCC4)c(c3)COC/C=C/COCc3cccc(c3)C(=C1)N2 [PACRITINIB]
[1]
  IC50: 840 nM
MV4-11 [2]
  Activity: Dose-Dependent Effect
[3]
  IC50: 460 nM
MOLM-13 [4]
  Activity: Dose-Dependent Effect
[5]
  IC50: 210 nM
MOLM-13 [6]
  inhibition in vivo at 150 mg/kg: 83%
MV4-11 [7]
  Activity: 72.52%
MV4-11 [8]
  Activity: 15.1%
MV4-11 [9]
  Activity: Dose-Dependent Effect
[10]
  IC50: 340 nM
RS4-11
  Activity: Dose-Dependent Effect
MV4-11 [11]
  Activity: 4.06%
MV4-11 [12]
  Activity: 24.5%
MOLM-13 [13]
  Activity: Active
MV4-11 [14]
  Activity: 1.06%
MV4-11 [15]
  Activity: 4.18%
MOLM-13 [16]
  Activity: Active
MOLM-13 [17]
  Activity: Active
[18]
  IC50: 240 nM
MV4-11 [19]
  inhibition in vivo at 25 mg/kg: 38%
MOLM-13 [20]
  Activity: Active
MV4-11 [21]
  Activity: 3.74%
